A selection: hits, their analogues and other compounds. The true share with any hit is near 2.2%.
TRAIL sens C8 – sensitizes caspase-8 expressing cells to TRAIL. inhibition (viability loss, TRAIL sensitization), % at 10 µM. 360,000 compounds, 1% hits. NB7+C8 cells + TRAIL, ATPlite viability luminescence;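 active = compounds causing at least 50% loss of cell viability in the single-dose screen, relative to plate controls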
FLuc act counter – affects firefly luciferase, flagging false hits in luciferase stimulation screens; P08659; ATPlite luciferase biochemical, luminescence, 10 min; 0 = ATP-free wells, 1 = DMSO control; activation factor at 10 µM; 200,000 tested, under 10 active;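 active = luciferase activation factor, scaled between plate controls, of at least 2 with compound at 10 µM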
Target sequence (P08659 whole entry, looked up): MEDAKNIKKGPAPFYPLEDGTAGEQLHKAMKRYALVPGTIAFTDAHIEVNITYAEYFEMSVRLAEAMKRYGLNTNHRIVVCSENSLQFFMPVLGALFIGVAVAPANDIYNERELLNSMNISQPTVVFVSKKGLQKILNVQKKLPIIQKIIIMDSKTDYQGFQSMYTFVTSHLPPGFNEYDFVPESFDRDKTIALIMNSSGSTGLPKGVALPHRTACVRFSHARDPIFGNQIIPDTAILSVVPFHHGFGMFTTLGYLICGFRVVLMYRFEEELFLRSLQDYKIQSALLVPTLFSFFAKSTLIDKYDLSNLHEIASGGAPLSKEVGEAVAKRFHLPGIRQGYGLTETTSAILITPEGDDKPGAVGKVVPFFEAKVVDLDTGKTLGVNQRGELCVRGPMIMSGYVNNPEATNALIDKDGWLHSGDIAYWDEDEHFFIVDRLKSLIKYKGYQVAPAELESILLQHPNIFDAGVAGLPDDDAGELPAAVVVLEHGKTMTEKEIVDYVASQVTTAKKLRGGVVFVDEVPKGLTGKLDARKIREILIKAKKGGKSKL
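System: Luciferase/luciferin detection reagent, cell-free biochemical luciferase assay | Medium: PBS buffer for ATP | Dosing: Test compounds dosed from 2 mM stocks in 100% DMSO | Timing: 10 min at ambient temperature | Signal: Luminescence measurement of luciferase light output | Evaluation: Luciferase activation, seen as luminescence increase over controls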
APP 5'UTR act – activates APP 5'UTR luciferase reporter; SH-SY5Y APP 5'UTR luciferase reporter, luminescence; zero percent = DMSO vehicle wells; activation, % at 2 µM; 190,000 compounds, 1% hits;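 active = activation above a set limit, based on mean plus 3 SD of controls, cut at about 140% in these data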
PPC-1+TRAIL kill – PPC-1 cancer cell killing with TRAIL present; AID 1443; PPC-1 cells + TRAIL, ATPLite viability luminescence; cell killing (% activity), % at 4 µM or 5 µM; 220,000 compounds, 0.41% hits;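 active = cell killing above 50% in the first pass at 4 µM, then a duplicate retest at 5 µM averaging 50% or more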;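 also: plate controls were cells with TRAIL plus DMSO for no effect and medium-only wells lacking cells for full effect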
FLuc inh counter – inhibits firefly luciferase, flagging false hits in luciferase inhibition screens; inhibition, % at 10 µM; 200,000 compounds, 1.5% hits; AID 1006; ATPLite firefly luciferase biochemical luminescence, 10 min; P08659;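 active = inhibition above about 50% when tested at 10 µM, limit read from the data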
NF-kB neuron act – compounds increasing NF-kB expression in human neuronal cells; NF-kB reporter expression; hits give high values; fold change at 12.5 µM; 190,000 compounds, 1.6% hits; AID 1239; in the data active = fold change above about 3.3
* hit, by the source's call; nt = no result given.

SMILES	TRAIL sens C8	FLuc act counter	APP 5'UTR act	PPC-1+TRAIL kill	FLuc inh counter	NF-kB neuron act
C=CCN1C(=O)CSC1=Nc1ccc(O)cc1	-11	1.1	1	15	-7	3.4*
CC(=O)c1cccc(NC(=O)c2ccc(-c3ccccc3[N+](=O)[O-])o2)c1	-1	0.8	121	14	18	4*
Nc1ccccc1Nc1cc(-c2ccccc2)nn1-c1ccccc1	-4	1	-3	17	0	1.2
COc1ccc2nc(NC(=O)c3cnccn3)sc2c1	53*	0.4	98	30	63*	3.3
O=C(NCc1ccccc1)C1CC(=O)N(C2CCCCC2)C1 (stereo unspecified)	1	nt	nt	nt	nt	nt
CCSc1nnc(Nc2ccc(C)cc2)s1	4	0.7	70	6	26	3.4*
Oc1c(N=Nc2ccc(F)cc2)ccc2ccccc12	53*	nt	nt	nt	nt	nt
N#C/C(=N\Nc1ccccc1)C(=N)N1CCOCC1	6	0.9	20	11	14	1.5
COc1cc(C#N)c(N=C(SCC#N)N2CCOCC2)cc1OC	24	1.1	-1	13	-7	1.2
CCCn1c(C)cc(C(=O)CSc2nnc3n(CCC)c(=O)c4ccccc4n23)c1C	nt	1.1	nt	16	-8	nt
CC[C@]12c3[nH]c4ccc(OC)cc4c3CCN1C(=O)C(CC(=O)NCc1cccc(C(F)(F)F)c1)C[C@@H]2C(=O)N1CCN(C(=O)c2ccco2)CC1 (stereo partly specified)	-15	nt	nt	nt	nt	nt
OCc1cn(-c2ccccc2)nc1-c1ccco1	1	0.7	7	9	31	2.2
COc1ccc(-n2cnc3sc(-c4ccccc4)cc3c2=O)cc1	6	0.9	120	17	5	3.5*
CC(=O)Nc1ccc(Nc2nc(-c3cc4ccccc4oc3=O)cs2)cc1	38	nt	nt	nt	nt	nt
CCCCCCc1cc2cc(C(=O)Nc3ccccc3)c(=O)oc2cc1O	60*	1	-15	9	0	0.93
Cc1cc(C)c(C)c(S(=O)(=O)Nc2ccccc2N2CCOCC2)c1C	-1	nt	nt	nt	nt	nt
COc1ccc(-c2nc(-c3ccc(NC(=O)c4ccncc4)cc3)no2)cc1OC	66*	1.1	0	7	-8	0.29
O=C(NC(c1ccccc1)c1cnccn1)C1CCN(CCOc2ccc(Cl)cc2Cl)CC1 (stereo unspecified)	-13	nt	nt	nt	nt	nt
C(=N\N=C\c1cccs1)/c1cccs1	16	0.2	91	15	83*	3.3
O=S(=O)(c1ccc2c(c1)C(=NO)c1cc(S(=O)(=O)N3CCCCC3)ccc1-2)N1CCCCC1	91*	0.8	-5	95*	17	0.81
CN(C)CCCN1C(=O)c2cccc3c([N+](=O)[O-])ccc(c23)C1=O	20	1	-80	29	-1	4.3*
CC1CN(CC(=O)Nc2ccccc2Sc2ccccc2)CC(C)O1 (stereo unspecified)	6	1	4	-3	-3	0.88
Cc1ccc(NC(=O)c2nc[nH]c2C(=O)Nc2ccccc2F)cc1	1	nt	nt	nt	nt	nt
C[C@H]1CN([C@@H](C)CO)C(=O)CCCn2nncc2CO[C@H]1CN(C)C(=O)Cc1ccccc1	-42	nt	nt	nt	nt	nt
CN1CCN(c2ccc(-c3cccc(NC(=O)COc4ccc(Cl)cc4Cl)c3)nn2)CC1	67*	nt	nt	nt	nt	nt
SMILES	TRAIL sens C8	FLuc act counter	APP 5'UTR act	PPC-1+TRAIL kill	FLuc inh counter	NF-kB neuron act
CC(=O)Oc1cccc(-c2nc3ccccc3c(=O)o2)c1	-5	0.9	-8	14	12	1.2
COc1ccc(C(=O)CC(=O)c2ccccc2O)cc1	5	nt	nt	nt	nt	nt
COCCNc1c(-c2cc3ccc(C)c(C)c3[nH]c2=O)nc2ccccn12	61*	0.3	121	14	70*	2.2
CC(C)NC(=O)Nc1cccc2c1O[C@H](CN(C)C(=O)NC1CCCCC1)[C@@H](C)CN([C@H](C)CO)C2=O	4	nt	nt	nt	nt	nt
C(=N\Nc1nc2ccccc2[nH]1)/c1ccncc1	9	0.7	10	33	27	1.1
COC(=O)C1C(=O)c2c([nH]c(C(=O)OC3CCCC3)c2C)CC1C (stereo unspecified)	47	0.4	109	37	56*	3.4*
Cc1ccc(C(=O)/C=C/c2ccccc2)o1	19	0.3	10	19	72*	1.5
CN(C(=O)c1ccco1)c1nnc(-c2ccc(F)cc2)s1	11	nt	nt	nt	nt	nt
COc1ccc(C2=Nn3c(nnc3-c3ccco3)SC2)cc1	12	1	-11	15	-2	4.8*
COc1ccc(-c2cc(O)cc(O)c2)cc1	23	0.6	103	18	37	3.8*
COc1ccc(N=Nc2n(C)c3ccccc3[n+]2C)cc1	nt	nt	nt	92*	nt	nt
O=C(Nc1ccc2ccccc2c1)c1ccc(Cl)cc1	57*	nt	nt	nt	nt	nt
CCCC(=O)Nc1ccccc1NC(=O)c1ccc(OCC)cc1	-2	1	-17	12	1	0.97
Clc1ccc(-c2cn3cc(Br)ccc3n2)cc1Cl	36	0.5	201*	32	53*	7.2*
O=C1NC(c2ccccc2Cl)=N/C1=C/c1ccco1	5	nt	nt	0	nt	nt
O=c1oc2ccccc2n1CSc1nc2ccccc2s1	-5	0.9	96	19	8	3.3*
Cc1ccc(/C=N/NC(=O)CC2N=C(Cc3ccccc3)NNC2=O)cc1 (stereo unspecified)	20	nt	2	nt	nt	0.95
COc1ccc(/C=C2\SC(=O)N(CCNC(=O)C3CC4C=CC3C4)C2=O)cc1 (stereo unspecified)	12	0.8	202*	-4	20	9.5*
CC1c2cc3c(cc2CCN1S(=O)(=O)c1ccccc1)OCCCO3 (stereo unspecified)	-26	nt	nt	nt	nt	nt
Cc1ccc(C(=O)NN=Cc2ccc3c(c2)OCO3)cc1	33	nt	nt	nt	nt	nt
CCOc1ccc(C(=O)N/N=C/c2ccccc2[N+](=O)[O-])cc1	76*	0.1	140*	52*	89*	2
COc1cccc(NC2SC(=O)N(c3ccccc3)C2=O)c1 (stereo unspecified)	-3	1.1	14	15	-5	4.1*
COc1ccc(/C(N)=N/OC(=O)c2ccc(OC)c([N+](=O)[O-])c2)cc1OC	64*	1	15	3	-4	0.89
O=C(OCCCc1cc2ccccc2c(=O)o1)c1ccc2c(c1)OCO2	-5	nt	nt	nt	nt	nt
Cc1ccc(-n2nnc(-c3cccnc3Cl)n2)cc1	61*	0.3	204*	40	72*	8.6*
SMILES	TRAIL sens C8	FLuc act counter	APP 5'UTR act	PPC-1+TRAIL kill	FLuc inh counter	NF-kB neuron act
Cc1ccc(C(=O)N2CCN(c3ncnc4c(-c5ccccc5)nsc34)CC2)cc1	nt	1.1	0	-5	-10	0.98
c1ccc(-c2csc(Nc3ncccn3)n2)cc1	39	0.7	163*	29	28	2.8
Cc1cc(=O)[nH]c(SCC(=O)Nc2cccc(S(=O)(=O)N3CCOCC3)c2)n1	-8	nt	nt	nt	nt	nt
CCc1cc(C(=O)Nc2ccc(C)cc2Br)cs1	16	0.7	126	21	33	5.8*
Cc1ccc(NC(=O)C2CCCN(S(=O)(=O)c3c(C)noc3C)C2)c(Br)c1 (stereo unspecified)	-5	nt	nt	nt	nt	nt
CCC(C)(C)c1ccc(OCCCC[n+]2ccccc2)c(C(C)(C)CC)c1	15	1.1	7	51*	-8	0.74

Screening data: PubChem, several laboratories
